Source: ChEMBL document CHEMBL5058577, “EUbOPEN Chemogenomics Library 2 (Multiplex)” (2022)

Tested on: U2OS
Assay: Multiplex assay against U2OS
Assay type: toxicity, cell-based
Conditions: human
Outline: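 On a CQ1 microscope at 37°C and 5% CO2, live cells were imaged after compound addition. They had been stained at seeding with Hoechst33342, BioTracker Green Microtubule Cytoskeleton Dye, MitoTracker Red and Annexin V Alexa Fluor 680. CellPathfinder machine-learning gating assigned cells to Hoechst high-intensity objects or normal cells, normal cells to healthy, pyknosed or fragmented nuclei, and pyknosed cells to mitotic or apoptotic. Tubulin, mitochondrial-mass and membrane-permeability phenotypes are per cents of healthy-nucleus cells.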

[1] = 12 h, 1 µM, compound concentration 1 uM, replicate 1
[2] = 12 h, 1 µM, compound concentration 1 uM, replicate 2
[3] = 12 h, 10 µM, compound concentration 10 uM, replicate 1
[4] = 12 h, 10 µM, compound concentration 10 uM, replicate 2
[5] = 24 h, 1 µM, compound concentration 1 uM, replicate 1
[6] = 24 h, 1 µM, compound concentration 1 uM, replicate 2
[7] = 24 h, 10 µM, compound concentration 10 uM, replicate 1
[8] = 24 h, 10 µM, compound concentration 10 uM, replicate 2
[9] = 48 h, 1 µM, compound concentration 1 uM, replicate 1
[10] = 48 h, 1 µM, compound concentration 1 uM, replicate 2
[11] = 48 h, 10 µM, compound concentration 10 uM, replicate 1
[12] = 48 h, 10 µM, compound concentration 10 uM, replicate 2

Cc1ccc(C(C)(O)c2nc3ccccc3s2)c(C)c1 (stereo unspecified)
Population Apoptotic (%) [1]: 86% | Population Fragmented Nuclei (%) [1]: 19% | Population Healthy Nuclei (%) [1]: 70% | Population Hoechst High Intensity Objects (%) [1]: 3% | Population Membrane Permeable-Phenotype (%) [1]: 4% | Population Mitochondria Different-Phenotype (%) [1]: 1% | Population Mitotic Cells (%) [1]: 13% | Population Normal (%) [1]: 96% | Population Pyknosed Nuclei (%) [1]: 9% | Population Tubulin-Different-Phenotype (%) [1]: 2% | Total Cell Count [1]: 249 | Population Apoptotic (%) [2]: 100% | Population Fragmented Nuclei (%) [2]: 17% | Population Healthy Nuclei (%) [2]: 78% | Population Hoechst High Intensity Objects (%) [2]: 0% | Population Membrane Permeable-Phenotype (%) [2]: 9% | Population Mitochondria Different-Phenotype (%) [2]: 4% | Population Mitotic Cells (%) [2]: 0% | Population Normal (%) [2]: 99% | Population Pyknosed Nuclei (%) [2]: 3% | Population Tubulin-Different-Phenotype (%) [2]: 5% | Total Cell Count [2]: 141 | Population Apoptotic (%) [3]: 100% | Population Fragmented Nuclei (%) [3]: 25% | Population Healthy Nuclei (%) [3]: 67% | Population Hoechst High Intensity Objects (%) [3]: 2% | Population Membrane Permeable-Phenotype (%) [3]: 9% | Population Mitochondria Different-Phenotype (%) [3]: 3% | Population Mitotic Cells (%) [3]: 0% | Population Normal (%) [3]: 97% | Population Pyknosed Nuclei (%) [3]: 6% | Population Tubulin-Different-Phenotype (%) [3]: 3% | Total Cell Count [3]: 234 | Population Apoptotic (%) [4]: 66% | Population Fragmented Nuclei (%) [4]: 18% | Population Healthy Nuclei (%) [4]: 77% | Population Hoechst High Intensity Objects (%) [4]: 4% | Population Membrane Permeable-Phenotype (%) [4]: 3% | Population Mitochondria Different-Phenotype (%) [4]: 1% | Population Mitotic Cells (%) [4]: 33% | Population Normal (%) [4]: 95% | Population Pyknosed Nuclei (%) [4]: 3% | Population Tubulin-Different-Phenotype (%) [4]: 1% | Total Cell Count [4]: 89 | Population Apoptotic (%) [5]: 92% | Population Fragmented Nuclei (%) [5]: 22% | Population Healthy Nuclei (%) [5]: 69% | Population Hoechst High Intensity Objects (%) [5]: 1% | Population Membrane Permeable-Phenotype (%) [5]: 4% | Population Mitochondria Different-Phenotype (%) [5]: 0% | Population Mitotic Cells (%) [5]: 7% | Population Normal (%) [5]: 98% | Population Pyknosed Nuclei (%) [5]: 8% | Population Tubulin-Different-Phenotype (%) [5]: 3% | Total Cell Count [5]: 327 | Population Apoptotic (%) [6]: 90% | Population Fragmented Nuclei (%) [6]: 13% | Population Healthy Nuclei (%) [6]: 80% | Population Hoechst High Intensity Objects (%) [6]: 0% | Population Membrane Permeable-Phenotype (%) [6]: 6% | Population Mitochondria Different-Phenotype (%) [6]: 3% | Population Mitotic Cells (%) [6]: 10% | Population Normal (%) [6]: 99% | Population Pyknosed Nuclei (%) [6]: 6% | Population Tubulin-Different-Phenotype (%) [6]: 4% | Total Cell Count [6]: 159 | Population Apoptotic (%) [7]: 88% | Population Fragmented Nuclei (%) [7]: 22% | Population Healthy Nuclei (%) [7]: 71% | Population Hoechst High Intensity Objects (%) [7]: 1% | Population Membrane Permeable-Phenotype (%) [7]: 5% | Population Mitochondria Different-Phenotype (%) [7]: 3% | Population Mitotic Cells (%) [7]: 11% | Population Normal (%) [7]: 98% | Population Pyknosed Nuclei (%) [7]: 6% | Population Tubulin-Different-Phenotype (%) [7]: 3% | Total Cell Count [7]: 272 | Population Apoptotic (%) [8]: 75% | Population Fragmented Nuclei (%) [8]: 16% | Population Healthy Nuclei (%) [8]: 75% | Population Hoechst High Intensity Objects (%) [8]: 4% | Population Membrane Permeable-Phenotype (%) [8]: 3% | Population Mitochondria Different-Phenotype (%) [8]: 1% | Population Mitotic Cells (%) [8]: 25% | Population Normal (%) [8]: 95% | Population Pyknosed Nuclei (%) [8]: 7% | Total Cell Count [8]: 113 | Population Apoptotic (%) [9]: 88% | Population Fragmented Nuclei (%) [9]: 16% | Population Healthy Nuclei (%) [9]: 74% | Population Hoechst High Intensity Objects (%) [9]: 2% | Population Membrane Permeable-Phenotype (%) [9]: 5% | Population Mitochondria Different-Phenotype (%) [9]: 2% | Population Mitotic Cells (%) [9]: 11% | Population Normal (%) [9]: 97% | Population Pyknosed Nuclei (%) [9]: 9% | Population Tubulin-Different-Phenotype (%) [9]: 2% | Total Cell Count [9]: 442 | Population Apoptotic (%) [10]: 94% | Population Fragmented Nuclei (%) [10]: 15% | Population Healthy Nuclei (%) [10]: 76% | Population Hoechst High Intensity Objects (%) [10]: 3% | Population Membrane Permeable-Phenotype (%) [10]: 6% | Population Mitochondria Different-Phenotype (%) [10]: 3% | Population Mitotic Cells (%) [10]: 5% | Population Normal (%) [10]: 96% | Population Pyknosed Nuclei (%) [10]: 8% | Population Tubulin-Different-Phenotype (%) [10]: 5% | Total Cell Count [10]: 215 | Population Apoptotic (%) [11]: 96% | Population Fragmented Nuclei (%) [11]: 23% | Population Healthy Nuclei (%) [11]: 69% | Population Hoechst High Intensity Objects (%) [11]: 2% | Population Membrane Permeable-Phenotype (%) [11]: 6% | Population Mitochondria Different-Phenotype (%) [11]: 1% | Population Mitotic Cells (%) [11]: 3% | Population Normal (%) [11]: 97% | Population Pyknosed Nuclei (%) [11]: 7% | Population Tubulin-Different-Phenotype (%) [11]: 4% | Total Cell Count [11]: 365 | Population Apoptotic (%) [12]: 85% | Population Fragmented Nuclei (%) [12]: 11% | Population Healthy Nuclei (%) [12]: 83% | Population Hoechst High Intensity Objects (%) [12]: 5% | Population Membrane Permeable-Phenotype (%) [12]: 5% | Population Mitotic Cells (%) [12]: 14% | Population Normal (%) [12]: 94% | Population Pyknosed Nuclei (%) [12]: 5% | Total Cell Count [12]: 147

CN(C)c1ccnc2sc3c(=O)n(N4CCCCCC4)cnc3c12
Population Apoptotic (%) [1]: 81% | Population Fragmented Nuclei (%) [1]: 19% | Population Healthy Nuclei (%) [1]: 72% | Population Hoechst High Intensity Objects (%) [1]: 1% | Population Membrane Permeable-Phenotype (%) [1]: 4% | Population Mitochondria Different-Phenotype (%) [1]: 2% | Population Mitotic Cells (%) [1]: 18% | Population Normal (%) [1]: 98% | Population Pyknosed Nuclei (%) [1]: 7% | Population Tubulin-Different-Phenotype (%) [1]: 2% | Total Cell Count [1]: 284 | Population Apoptotic (%) [2]: 87% | Population Fragmented Nuclei (%) [2]: 16% | Population Healthy Nuclei (%) [2]: 77% | Population Membrane Permeable-Phenotype (%) [2]: 6% | Population Mitotic Cells (%) [2]: 12% | Population Pyknosed Nuclei (%) [2]: 6% | Total Cell Count [2]: 132 | Population Apoptotic (%) [3]: 41% | Population Fragmented Nuclei (%) [3]: 30% | Population Healthy Nuclei (%) [3]: 56% | Population Hoechst High Intensity Objects (%) [3]: 4% | Population Membrane Permeable-Phenotype (%) [3]: 30% | Population Mitochondria Different-Phenotype (%) [3]: 14% | Population Mitotic Cells (%) [3]: 58% | Population Normal (%) [3]: 95% | Population Pyknosed Nuclei (%) [3]: 12% | Population Tubulin-Different-Phenotype (%) [3]: 20% | Total Cell Count [3]: 249 | Population Apoptotic (%) [4]: 88% | Population Fragmented Nuclei (%) [4]: 18% | Population Healthy Nuclei (%) [4]: 71% | Population Hoechst High Intensity Objects (%) [4]: 5% | Population Membrane Permeable-Phenotype (%) [4]: 23% | Population Mitochondria Different-Phenotype (%) [4]: 27% | Population Mitotic Cells (%) [4]: 11% | Population Normal (%) [4]: 94% | Population Pyknosed Nuclei (%) [4]: 9% | Population Tubulin-Different-Phenotype (%) [4]: 22% | Total Cell Count [4]: 101 | Population Apoptotic (%) [5]: 87% | Population Fragmented Nuclei (%) [5]: 16% | Population Healthy Nuclei (%) [5]: 72% | Population Hoechst High Intensity Objects (%) [5]: 2% | Population Membrane Permeable-Phenotype (%) [5]: 3% | Population Mitochondria Different-Phenotype (%) [5]: 3% | Population Mitotic Cells (%) [5]: 12% | Population Normal (%) [5]: 97% | Population Pyknosed Nuclei (%) [5]: 10% | Population Tubulin-Different-Phenotype (%) [5]: 1% | Total Cell Count [5]: 326 | Population Apoptotic (%) [6]: 72% | Population Fragmented Nuclei (%) [6]: 15% | Population Healthy Nuclei (%) [6]: 76% | Population Membrane Permeable-Phenotype (%) [6]: 6% | Population Mitotic Cells (%) [6]: 27% | Population Pyknosed Nuclei (%) [6]: 7% | Population Tubulin-Different-Phenotype (%) [6]: 4% | Total Cell Count [6]: 150 | Population Apoptotic (%) [7]: 68% | Population Fragmented Nuclei (%) [7]: 28% | Population Healthy Nuclei (%) [7]: 56% | Population Hoechst High Intensity Objects (%) [7]: 4% | Population Membrane Permeable-Phenotype (%) [7]: 22% | Population Mitochondria Different-Phenotype (%) [7]: 15% | Population Mitotic Cells (%) [7]: 31% | Population Normal (%) [7]: 95% | Population Pyknosed Nuclei (%) [7]: 15% | Population Tubulin-Different-Phenotype (%) [7]: 14% | Total Cell Count [7]: 260 | Population Apoptotic (%) [8]: 100% | Population Fragmented Nuclei (%) [8]: 11% | Population Healthy Nuclei (%) [8]: 75% | Population Hoechst High Intensity Objects (%) [8]: 3% | Population Membrane Permeable-Phenotype (%) [8]: 23% | Population Mitochondria Different-Phenotype (%) [8]: 25% | Population Mitotic Cells (%) [8]: 0% | Population Normal (%) [8]: 96% | Population Pyknosed Nuclei (%) [8]: 13% | Population Tubulin-Different-Phenotype (%) [8]: 24% | Total Cell Count [8]: 108 | Population Apoptotic (%) [9]: 90% | Population Fragmented Nuclei (%) [9]: 17% | Population Healthy Nuclei (%) [9]: 74% | Population Hoechst High Intensity Objects (%) [9]: 2% | Population Membrane Permeable-Phenotype (%) [9]: 4% | Population Mitochondria Different-Phenotype (%) [9]: 1% | Population Mitotic Cells (%) [9]: 9% | Population Normal (%) [9]: 97% | Population Pyknosed Nuclei (%) [9]: 8% | Population Tubulin-Different-Phenotype (%) [9]: 2% | Total Cell Count [9]: 486 | Population Apoptotic (%) [10]: 92% | Population Fragmented Nuclei (%) [10]: 15% | Population Healthy Nuclei (%) [10]: 72% | Population Membrane Permeable-Phenotype (%) [10]: 5% | Population Mitochondria Different-Phenotype (%) [10]: 5% | Population Mitotic Cells (%) [10]: 7% | Population Pyknosed Nuclei (%) [10]: 11% | Total Cell Count [10]: 239 | Population Apoptotic (%) [11]: 68% | Population Fragmented Nuclei (%) [11]: 28% | Population Healthy Nuclei (%) [11]: 57% | Population Hoechst High Intensity Objects (%) [11]: 4% | Population Membrane Permeable-Phenotype (%) [11]: 15% | Population Mitochondria Different-Phenotype (%) [11]: 11% | Population Mitotic Cells (%) [11]: 31% | Population Normal (%) [11]: 95% | Population Pyknosed Nuclei (%) [11]: 14% | Population Tubulin-Different-Phenotype (%) [11]: 7% | Total Cell Count [11]: 325 | Population Apoptotic (%) [12]: 72% | Population Fragmented Nuclei (%) [12]: 15% | Population Healthy Nuclei (%) [12]: 61% | Population Hoechst High Intensity Objects (%) [12]: 9% | Population Membrane Permeable-Phenotype (%) [12]: 21% | Population Mitochondria Different-Phenotype (%) [12]: 19% | Population Mitotic Cells (%) [12]: 27% | Population Normal (%) [12]: 90% | Population Pyknosed Nuclei (%) [12]: 22% | Population Tubulin-Different-Phenotype (%) [12]: 23% | Total Cell Count [12]: 140
